Format in all cases: functional
Common to all, as to conditions: time 7 day

In test [1] the test system is Mycobacterium tuberculosis. Briefly: Antitubercular activity against FQ resistant Mycobacterium tuberculosis H37Rv harboring gyrA Gly-88-Cys mutant measured after 7 days by resazurin microtiter assay. The method, boiled down: (§1)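 Resazurin microtiter assay with two-fold drug dilutions in complete 7H9 broth. Exponential-phase cells are diluted to a final OD600 of 0.005 in 7H9 without Tween. Incubation is 7 days at 37°C, then 0.01% resazurin is added and plates are held 24 h more. MIC is the lowest concentration preventing the blue-to-pink change. Each MIC is determined three times in duplicate experiments.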
Background: Alamar Blue is a resazurin reagent that responds to reducing activity.

The test system of test [2] is Mycobacterium tuberculosis. Briefly: Antitubercular activity against FQ resistant Mycobacterium tuberculosis H37Rv harboring gyrA Ser-91-Pro mutant measured after 7 days by resazurin microtiter assay. The method, boiled down: as §1
Test [3] relates to Mycobacterium tuberculosis. The test can be described thus: Antitubercular activity against FQ resistant Mycobacterium tuberculosis H37Rv harboring gyrA Asp-94-Gly/gyrB Asp-500-Asn mutant measured after 7 days by resazurin microtiter assay. The method in brief:
as §1

In test [4] the test system is Mycobacterium tuberculosis. The test can be described thus: Antitubercular activity against FQ resistant Mycobacterium tuberculosis H37Rv harboring gyrA Ala-90-Val/gyrB Glu-540-Val mutant measured after 7 days by resazurin microtiter assay. The method, boiled down:
as §1

For test [5], the system named is Mycobacterium tuberculosis. The test can be described thus: Antitubercular activity against FQ resistant Mycobacterium tuberculosis H37Rv harboring gyrA Ala-90-Val mutant measured after 7 days by resazurin microtiter assay. The method, boiled down:
as §1

Test [6] relates to Mycobacterium tuberculosis. The test can be described thus: Antitubercular activity against FQ resistant Mycobacterium tuberculosis H37Rv harboring gyrA Asp-94-Gly mutant measured after 7 days by resazurin microtiter assay. The method in brief:
as §1

Values after ≈ are worked out from the molar mass of the structure shown.

In general, MIC90 refers to the lowest concentration that inhibits either 90% of growth or 90% of the strains tested, depending on the study.

For `CCOC(=O)c1cn(C)c2c(cc([N+](=O)[O-])c3cccnc32)c1=O`, the MIC90 is >50 µM in test [1]; >50 µM in test [2]; >50 µM in test [3]; >50 µM in test [4]; >50 µM in test [5]; 1.21 µM (≈ 0.396 µg/mL) in test [6].

For the molecule `CCOC(=O)c1cn(CC)c2c(cc([N+](=O)[O-])c3cccnc32)c1=O`, the MIC90 was >50 µM in test [1]; >50 µM in test [2]; >50 µM in test [3]; >50 µM in test [4]; >50 µM in test [5]; 4.99 µM (≈ 1.7 µg/mL) in test [6].

For the molecule `COc1c(N2C[C@@H]3CCCN[C@@H]3C2)c(F)cc2c(=O)c(C(=O)O)cn(C3CC3)c12` [MOXIFLOXACIN], the MIC90 in test [1] was 6.16 µM (≈ 2.47 µg/mL); in test [2] it was 6.16 µM (≈ 2.47 µg/mL); in test [3], 6.16 µM (≈ 2.47 µg/mL); in test [4] it was 6.16 µM (≈ 2.47 µg/mL); in test [5], 3.08 µM (≈ 1.24 µg/mL); in test [6], 3.08 µM (≈ 1.24 µg/mL).

With `CCn1cc(C(=O)O)c(=O)c2cc([N+](=O)[O-])c3cccnc3c21`, the MIC90 in test [1] is 11.68 µM (≈ 3.66 µg/mL); in test [2], 11.68 µM (≈ 3.66 µg/mL); in test [3], 5.84 µM (≈ 1.83 µg/mL); in test [4] it was 11.68 µM (≈ 3.66 µg/mL); in test [5], 11.68 µM (≈ 3.66 µg/mL); in test [6], 2.99 µM (≈ 0.937 µg/mL).

Take `Cn1cc(C(=O)O)c(=O)c2cc([N+](=O)[O-])c3cccnc3c21`: the MIC90 in test [1] was 2.64 µM (≈ 0.79 µg/mL); in test [2], 5.28 µM (≈ 1.58 µg/mL); in test [3], 5.28 µM (≈ 1.58 µg/mL); in test [4] it was 5.28 µM (≈ 1.58 µg/mL); in test [5], 5.28 µM (≈ 1.58 µg/mL); in test [6] it was 2.64 µM (≈ 0.79 µg/mL).

With `CCn1cc(C(=O)O)c(=O)c2ccc(C)nc21` [NALIDIXIC ACID], the MIC90 in test [1], in test [2], in test [3], in test [4], in test [5] and in test [6] was >50 µM throughout.

For the molecule `CC1COc2c(N3CCN(C)CC3)c(F)cc3c(=O)c(C(=O)O)cn1c23` (configuration not stated) [OFLOXACIN], the MIC90 in test [1] was 27.6 µM (≈ 9.97 µg/mL); in test [2], 27.6 µM (≈ 9.97 µg/mL); in test [3], 27.6 µM (≈ 9.97 µg/mL); in test [4], 27.6 µM (≈ 9.97 µg/mL); in test [5], 13.8 µM (≈ 4.99 µg/mL); in test [6], 13.8 µM (≈ 4.99 µg/mL).

The record behind these values is ChEMBL document CHEMBL4765453, “Phenanthrolinic analogs of quinolones show antibacterial activity against M. tuberculosis” (Eur J Med Chem, 2020).
